Source: PubChem BioAssay
PERK inhibitor: human PERK inhibition, primary cell-based screen. Q9NZJ5. CHO PERK-DD fusion, SEAP luminescence translation reporter. inhibition, % at 5.6 µM. 220,000 tested, 0.17% active. AID 1416;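 active = inhibition above the mean inhibition of all tested compounds plus 3 SD, set separately per screening campaign, cut at about 2.9% in these data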;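 also: PERK kinase domain activated by AP20187 dimerizer at 100 nM; 0% = DMSO with dimerizer and 100% = rapamycin at 8.4 µM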
STAT1 activator: increases IFN-gamma driven STAT1 reporter signal; NIH 3T3 STAT1-luciferase reporter, luminescence; 100% = IFN-gamma alone, no compound; activation (% of control), % at 5.5 µM; 200,000 tested, 2.6% active;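 active = activation above the screen-wide mean activation plus 3 SD, cut at about 130% in these data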;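 also: raw ratio to IFN-gamma control signal so 100% means no change and 0% no light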
APP 5'UTR act: activates APP 5'UTR luciferase reporter | SH-SY5Y APP 5'UTR luciferase reporter, luminescence; zero percent = DMSO vehicle wells | activation, % at 2 µM | 190,000 tested, 1% active;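 active = activation above a set limit, based on mean plus 3 SD of controls, cut at about 140% in these data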
AHR act: activates the human aryl hydrocarbon receptor | 320,000 tested, 2.5% active | P35869 | AHR-responsive luciferase reporter cells, luminescence | activation, % at 5 µM; in the data active = activation above about 47%;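 also: 0% = vehicle wells and 100% = reference agonist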
MDM2 E3 inh: Mdm2 E3 ligase (human) inhibition | cell-based MDM2 ubiquitination luciferase reporter, 2 h; 0 = plate control, 100 = twice control, blank-subtracted | Q00987 | 210,000 tested, 0.11% active | signal enhancement, % at 5 µM | AID 1230;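 active = signal enhancement of 30% or more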;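 also: luminescence tracks abundance of the self-degrading MDM2-luciferase fusion protein; higher signal means inhibition of MDM2 E3 ligase activity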
Target sequence (Q00987 whole entry, looked up, the tested form may be a part): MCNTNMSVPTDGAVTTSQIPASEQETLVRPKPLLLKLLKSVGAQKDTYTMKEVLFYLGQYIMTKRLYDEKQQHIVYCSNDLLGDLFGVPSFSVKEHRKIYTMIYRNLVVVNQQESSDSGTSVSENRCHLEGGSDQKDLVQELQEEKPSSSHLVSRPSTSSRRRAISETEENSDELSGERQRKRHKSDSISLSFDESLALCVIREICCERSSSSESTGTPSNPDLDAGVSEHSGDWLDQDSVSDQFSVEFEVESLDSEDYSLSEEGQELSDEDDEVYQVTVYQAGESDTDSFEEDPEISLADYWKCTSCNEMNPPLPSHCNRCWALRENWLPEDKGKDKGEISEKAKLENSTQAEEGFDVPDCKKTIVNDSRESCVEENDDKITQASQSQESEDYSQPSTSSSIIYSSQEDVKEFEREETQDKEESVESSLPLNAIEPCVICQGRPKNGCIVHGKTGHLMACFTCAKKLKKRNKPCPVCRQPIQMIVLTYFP
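Test system: mammalian cells stably expressing self-ubiquitinating, self-degrading MDM2 E3–luciferase fusion; Amount: 2000 cells in each well; Medium: DMEM; Schedule: 4 h settle plus 2 h compound, 37 °C; Technique: SteadyLite luciferase luminescence after 15 min room-temperature reagent incubation; Benchmarks: plate control and blank wells.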
NF-kB expr up: raises NF-kB expression in human neuronal cells | NF-kB reporter expression; active compounds read high | fold change at 12.5 µM | 190,000 tested, 1.6% active | AID 1239; in the data active = fold change above about 3.3
AHR act cf: human AHR activation, confirmation. shares compounds with AHR act. human cells, AHR-responsive luciferase reporter, luminescence. activation, % at 9 µM. 2,300 tested, 87% active. AID 2845; in the data active = activation above about 49%;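 also: HepG2 hepatoma cells carrying a DRE-driven firefly luciferase reporter; 0% = vehicle wells and 100% = reference agonist wells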
PXR act counter: counter-screen for AHR activators: human PXR activators; activation, % at 11.6 µM; cell-based PXR reporter, luciferase luminescence; shares compounds with AHR act; 2,300 tested, 88% active; in the data active = activation above about 11%;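 also: human hepatoma DPX-2 cells expressing full-length human PXR; 0% = DMSO and 100% = reference agonist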
The depositor's hits bear a star; x = not tested or not shown. Most compounds without a hit are left out; they make up all but 4.5% or so of the library.

SMILES | PERK inhibitor | STAT1 activator | APP 5'UTR act | AHR act | MDM2 E3 inh | NF-kB expr up | AHR act cf | PXR act counter
COc1cc(-c2nc(C)c(C(C)=O)n2O)ccc1OCC(=O)Nc1ccc(Cl)cc1 | 0 | 113 | -5 | 11 | -9 | 1 | x | x
CCCn1c(N)c(C(=O)COC(=O)CNC(=O)c2ccccc2OCC)c(=O)[nH]c1=O | x | x | x | -3 | x | x | x | x
O=C(CCC(=O)NNc1nc2ccccc2c2nc(-c3ccccc3)nn12)NCCCN1CCOCC1 | 0 | 97 | 6 | 84* | -16 | 1.1 | 91* | 16*
CC1CCN(c2nc3c(c(=O)[nH]c(=O)n3C)n2Cc2ccccc2Cl)CC1 | 1 | 103 | 3 | -3 | -5 | 0.97 | x | x
COc1ccc(C(=O)O/N=C(\N)c2ccccc2)cc1 | x | x | x | 2 | x | x | x | x
COc1cccc(-n2c(SCC(=O)NCC3CCCO3)nc3c([nH]c4ccccc43)c2=O)c1 (stereo unspecified) | x | x | x | 88* | x | x | 128* | 89*
COc1ccc(-c2ccc3oc(-c4ccsc4)c(-c4ccc(Br)nc4)c3c2)cc1 | x | x | x | 102* | x | x | 97* | 26*
N/C(=N\OC(=O)c1ccc(Cl)cc1[N+](=O)[O-])c1ccccn1 | x | x | x | 146* | x | x | 53* | 13*
COc1cccc(Nc2nc(-c3cccs3)nc3ccccc23)c1 | -1 | 109 | 17 | 88* | -10 | 0.59 | 41 | 68*
COc1ccccc1C1=NOC(C)(c2sc(-c3ccc(Cl)cc3)nc2C)C1 (stereo unspecified) | x | x | x | 4 | 13 | x | x | x
O=c1c2ccccc2nc2n1CCc1c-2[nH]c2ccccc12 | x | x | x | 99* | x | x | 223* | 20*
COc1ccc2nc(C)cc(N/N=C/c3ccc(F)cc3)c2c1 | x | x | x | 80* | x | x | 69* | x
Cc1cc(OCc2nc(-c3cccs3)no2)cc(C)c1Cl | -1 | 102 | 10 | 1 | -14 | 1.4 | x | x
Cc1nnc2c(-c3ccccc3)nc3ccccc3n12 | 1 | 106 | 18 | 89* | -30 | 0.69 | 109* | 13*
Cc1ccc2nc(-c3ccc(-c4cccc(Cl)c4)cc3)c(NCc3ccccc3)n2c1 | x | x | x | 86* | x | x | 37 | 28*
Cc1cccc(C)c1NC(=O)CN1C(=O)COc2ccccc21 | x | x | x | -1 | x | x | x | x
COc1ccc(-c2coc3cc(OC)cc(OC)c3c2=O)cc1 | 0 | 128 | 27 | 93* | -3 | 1.8 | 132* | 26*
O=C(Nc1nc2ccc(Cl)cc2s1)C1CC1 | x | x | x | 114* | x | x | 77* | 19*
Cc1ccc(S(=O)(=O)N2CCC(C(=O)N/N=C/c3ccncc3)CC2)cc1 | 1 | 99 | -10 | 6 | -31 | 1 | x | x
Fc1cccc(/C=N/Nc2ncnc3nc[nH]c23)c1 | 1 | 138* | 17 | 105* | x | 2.1 | 78* | 33*
O=C(N/N=C/c1ccc(Cl)cc1Cl)c1n[nH]c2c1CCCC2 | -1 | 120 | -10 | 33 | -14 | 1.1 | x | x
Cc1ccc(Nc2cc(C)nc3nc(C)nn23)cc1 | 0 | 99 | -17 | 124* | x | 0.92 | 14 | 9
COc1ccc([C@H]2C(C(=O)O)=C[C@@H](C(C)(C)C)N2S(=O)(=O)c2ccc(C)cc2)cc1OC | x | x | x | 0 | x | x | x | x
CCN(CC(=O)NCc1cccs1)C(=O)c1ccc(-c2ccc(F)cc2)o1 | x | x | x | 19 | x | x | x | x
Cc1[nH]c2ccccc2c1/C=C/C(=O)c1ccccc1 | 0 | 92 | 20 | 129* | -18 | 1.3 | 123* | 73*
SMILES | PERK inhibitor | STAT1 activator | APP 5'UTR act | AHR act | MDM2 E3 inh | NF-kB expr up | AHR act cf | PXR act counter
COc1ccc(Cl)cc1Nc1nc(-c2sc(NC(=O)C(C)(C)C)nc2C)cs1 | -1 | 92 | 9 | 16 | -9 | 0.31 | x | x
COC(=O)Nc1nn(-c2ccc(Cl)cc2)c(=O)c(C#N)c1C | 1 | x | x | 96* | x | x | 29 | 14*
O=C(Nc1ccc(F)cc1)c1cnc(-c2ccccc2)nc1-c1ccccc1 | -1 | 133* | 4 | 124* | -7 | 1.1 | 53* | 81*
Cn1c(SCC(=O)N2CCCCCC2)nc2c(c1=O)SCC2 | x | x | x | 1 | x | x | x | x
O=C(Nc1cccc(Cl)c1)c1cccnn1 | x | x | x | 109* | x | x | 82* | x
O=C(Nc1ccc(Cl)cc1)N1CCN(c2ccc3nnc(-c4ccc(F)cc4)n3n2)CC1 | -1 | 87 | -9 | -4 | -29 | 0.45 | x | x
CCOc1ccccc1NC(=S)Nc1ncccc1C | 0 | 98 | 0 | 122* | -14 | 1.4 | 81* | 52*
Cn1cccc1C(=O)C(=O)Nc1cccc(Cl)c1Cl | 1 | 147* | 35 | 92* | -11 | 3.6* | 104* | 10*
COc1ccc(NC(=O)c2oc3ccccc3c2NC(=O)C2CCCO2)cc1OC (stereo unspecified) | 0 | 116 | 59 | 0 | -29 | 0.71 | x | x
CCOC(=O)CNS(=O)(=O)c1ccc(S(=O)(=O)NC2CC2)cc1 | x | x | x | 2 | x | x | x | x
CC(=O)c1c(C)[nH]c(C(=O)Nc2cc(C)ccc2C)c1C | 1 | 108 | -7 | 118* | -16 | 1.2 | 93* | 38*
O=C(COc1cc(F)ccc1[N+](=O)[O-])Nc1ccc2c(c1)OCO2 | x | x | x | -4 | x | x | x | x
C=CCOC(=O)c1c(C)nc2cc3c(cc2c1C)OCO3 | -2 | 122 | 14 | 108* | -14 | 1.9 | 56* | 53*
c1ccc(-c2nc(NCCCn3ccnc3)c3ccccc3n2)cc1 | -1 | 100 | -4 | 82* | -16 | 0.93 | 89* | 76*
CC(C)OC(=O)/C(=C\c1cccnc1)NC(=O)c1ccccc1 | 1 | 97 | 2 | 2 | -52 | 1.4 | x | x
O=C(CC1Sc2ccccc2NC1=O)Nc1ccccc1[N+](=O)[O-] (stereo unspecified) | 0 | 95 | -5 | 152* | -89 | 0.89 | 111* | 38*
O=C(N1CCOCC1)N1CCN(S(=O)(=O)c2ccc(F)cc2)CC1 | x | x | x | 0 | x | x | x | x
Cc1nc(N)nc(Nc2ccc(Cl)cc2)c1Br | 0 | 104 | 19 | 92* | 6 | 1.2 | 99* | x
CCOc1cccc(NC(=O)c2ccc(S(=O)(=O)N3CCCC3)cc2)c1 | x | x | x | 16 | 2 | x | x | x
O=c1nc2sc3ccccc3n2c(=O)n1-c1cccc(Cl)c1 | 1 | 109 | 107 | 81* | -23 | 2.3 | 115* | 33*
COc1ccc(-c2nc3ncccc3n2O)cc1 | x | x | x | 6 | x | x | x | x
O=C(O)COc1ccccc1/C=C1\SC(=Nc2ccc(F)cc2)N(c2ccc(F)cc2)C1=O | 0 | 89 | 13 | 1 | -13 | 1.3 | x | x
Cc1ccc(/C=C2\CCC3=C2OC(N)=C(C#N)C3c2ccc(C)cc2)cc1 (stereo unspecified) | -1 | 108 | -47 | -3 | 2 | 1.3 | x | x
C=CCn1c(=N)n(CC(=O)c2ccccc2)c2ccccc21 | x | x | x | 102* | x | x | 88* | 47*
